Measurements from ChEMBL document CHEMBL3580554, “Design, synthesis, and anticonvulsant activity of new hybrid compounds derived from 2-(2,5-dioxopyrrolidin-1-yl)propanamides and 2-(2,5-dioxopyrrolidin-1-yl)butanamides” (J Med Chem, 2015).

Tests used:
Mus musculus [1] = experiment: Anticonvulsant activity in Swiss mouse model of 6 Hz psychomotor seizure mode assessed as protection against seizures at 100 mg/kg, ip dosed 2 hrs before 6 Hz electrical stimulation by 6 Hz test; type: functional
How it was run: (§1)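 Mice were dosed i.p. at a fixed 300 or 100 mg/kg (6 Hz: 100 mg/kg only). Protection was then scored against MES, sc PTZ or 6 Hz seizures at pretreatment times of 0.25, 0.5, 1 and 2 h. Groups were four mice, scored as number protected / number tested. This also gives the time course and time of peak effect.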

Mus musculus [2] = experiment: Anticonvulsant activity in ip dosed Swiss mouse assessed as protection against seizures measured at 0.5 hrs of time to peak effect by 6 Hz test by 6 Hz psychomotor seizure test; type: functional
How it was run: (§2)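 Median effective doses (ED50, mg/kg) were determined i.p. in mice at the time of peak effect in the MES, sc PTZ or 6 Hz tests. Only compounds giving at least 50% protection at 100 mg/kg in that test were taken forward.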

Mus musculus [3] = experiment: Anticonvulsant activity in ip dosed Swiss mouse assessed as protection against seizures measured at 1 hr of time to peak effect by subcutaneous pentylenetetrazole seizure test; type: functional
Mus musculus [4] = experiment: Anticonvulsant activity in Swiss mouse assessed as protection against seizures at 100 mg/kg, ip dosed 1 hr before initiation of maximal electroconvulsions by maximal electroshock test; type: functional; how it was run: as §1
Mus musculus [5] = experiment: Anticonvulsant activity in ip dosed Swiss mouse assessed as protection against seizures measured at 1 hr of time to peak effect by 6 Hz test by 6 Hz psychomotor seizure test; type: functional
Mus musculus [6] = experiment: Anticonvulsant activity in Swiss mouse assessed as protection against seizures at 300 mg/kg, ip dosed 0.25 hrs before initiation of maximal electroconvulsions by maximal electroshock test; type: functional; how it was run: as §1
[7] = Toxicity in ip dosed Swiss mouse assessed as induction of motor performance impairment measured within 60 seconds measured at 1 hr of time to peak effect by Chimney test; type: organism-based; conditions: in vivo
How it was run: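 Neurotoxicity (TD50) estimated in mice i.p. by chimney test for motor coordination impairment; protective index calculated as TD50/ED50 for each seizure model.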

Mus musculus [8] = experiment: Anticonvulsant activity in Swiss mouse assessed as protection against seizures at 100 mg/kg, ip dosed 0.5 hrs before initiation of maximal electroconvulsions by maximal electroshock test; type: functional; how it was run: as §1
Rattus norvegicus [9] = organism: Rattus norvegicus; experiment: Inhibition of [3H]BTX binding to sodium channel site 2 in rat cerebral cortex synaptosomes at 500 uM incubated for 60 mins by scintillation counting based radioligand displacement assay; type: subcellular
How it was run: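 Synaptoneurosomal preparations from rat cerebral cortex were used. The read-out was inhibition of specific [3H]BTX binding to the voltage-sensitive sodium channel (site 2), expressed as % inhibition of control specific binding. Compounds were tested at 1, 10, 100 and 500 μM. Inhibition above 50% was taken as significant.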

[10] = Ratio of IC50 for test compound to IC50 for doxorubicin against HEK293 cells assessed as reduction in cell viability after 48 hrs by EZ4U label based assay; conditions: human, read-out: Ratio IC50
Mus musculus [11] = experiment: Anticonvulsant activity in ip dosed Swiss mouse assessed as protection against seizures measured at 0.5 hrs of time to peak effect by maximal electroshock test; type: functional; how it was run: as §2
Mus musculus [12] = experiment: Anticonvulsant activity in Swiss mouse assessed as protection against seizures at 100 mg/kg, ip dosed 2 hrs before pentylenetetrazole challenge by subcutaneous pentylenetetrazole seizure test; type: functional; how it was run: as §1
Mus musculus [13] = experiment: Anticonvulsant activity in Swiss mouse assessed as protection against seizures at 300 mg/kg, ip dosed 0.5 hrs before initiation of maximal electroconvulsions by maximal electroshock test; type: functional; how it was run: as §1
Mus musculus [14] = organism: Mus musculus; experiment: Protective index, ratio of neurotoxic TD50 in Swiss mouse by Chimney test to anticonvulsant ED50 in Swiss mouse measured at 0.5 hrs of time to peak effect by maximal electroshock test
How it was run: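 Protective index was calculated as TD50 (chimney test, mouse, i.p.) divided by ED50 from the matching MES, sc PTZ or 6 Hz test, both taken at the time of peak effect.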

Liver microsome = experiment: Drug metabolism in human liver microsomes assessed as metabolite M4 formation at 50 uM in presence of NADPH regeneration system pre-incubated at 37 degC for 5 min and measured 2 hrs after post NADPH system addition by UPLC and LC-MS/MS method; type: ADME
How it was run: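 The compound was incubated 2 h with human liver microsomes. Metabolites were detected by full-scan chromatogram and identified by LC/MS from their [M+H]+ molecular masses.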

Mus musculus [15] = experiment: Anticonvulsant activity in Swiss mouse assessed as protection against seizures at 300 mg/kg, ip dosed 0.25 hrs before pentylenetetrazole challenge by subcutaneous pentylenetetrazole seizure test; type: functional; how it was run: as §1
[16] = Toxicity in ip dosed Swiss mouse assessed as induction of motor performance impairment measured within 60 seconds measured at 0.5 hrs of time to peak effect by Chimney test; type: organism-based; conditions: in vivo
How it was run: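 Neurotoxicity was measured i.p. in mice by the chimney test for motor impairment. It was given as the median neurotoxic dose (TD50, mg/kg) at the time of peak effect.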

Rattus norvegicus [17] = organism: Rattus norvegicus; experiment: Inhibition of [125I]omega-conotoxin GVIA binding to N-type calcium channel in rat cerebral cortex synaptosomes at 100 uM incubated for 30 mins by scintillation counting based radioligand displacement assay; type: subcellular
Mus musculus [18] = experiment: Anticonvulsant activity in Swiss mouse assessed as protection against seizures at 300 mg/kg, ip dosed 1 hr before pentylenetetrazole challenge by subcutaneous pentylenetetrazole seizure test; type: functional; how it was run: as §1

CC(C(=O)N1CCN(c2cccc(C(F)(F)F)c2)CC1)N1C(=O)CCC1=O (racemic)
Activity (Mus musculus [1]): 100%
ED50 (Mus musculus [2]): 21 mg/kg
ED50 (Mus musculus [3]): 88.7 mg/kg
Activity (Mus musculus [4]): 50%
ED50 (Mus musculus [5]): 35 mg/kg
Activity (Mus musculus [6]): 75%
TD50 at 1 h [7]: 824 mg/kg
Activity (Mus musculus [8]): 75%
inhibition (Rattus norvegicus [9]): 62.3%
selectivity ratio at 48 h [10]: 100
ED50 (Mus musculus [11]): 88.4 mg/kg
Activity (Mus musculus [12]): 75%
Activity (Mus musculus [13]): 100%
Ratio TD50/ED50 (Mus musculus [14]): >16.97
Drug metabolism (Liver microsome): metabolite_detected
Activity (Mus musculus [15]): 100%
TD50 at 0.5 h [16]: > 1500 mg/kg
inhibition (Rattus norvegicus [17]): 13.9%
Activity (Mus musculus [18]): 100%
